Results published in ChEMBL document CHEMBL1124265, “Effects of D-amino acid substitution on antagonist activities of angiotensin II analogues” (J Med Chem, 1988).
Residues, ends and D or L forms follow the SMILES beside them.

The molecules below were run on Rattus norvegicus (assay: In vivo AII-like activity, expressed as percent activity relative to AII (angiotensin II), measured in rat blood pressure assay). Conditions: not given.
Format: functional
How it was run: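 Rat blood pressure assay in vivo. Residual agonist activity is expressed as percent activity relative to AII.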

Row | Structure (SMILES) | Biological activity [%]
1 | CC(C)[C@H](NC(=O)[C@H](CCCN=C(N)N)NC(=O)[C@@H](N)CC(N)=O)C(=O)N[C@H](Cc1ccc(O)cc1)C(=O)N[C@H](C(=O)N[C@@H](Cc1c[nH]cn1)C(=O)N1CCC[C@H]1C(=O)N[C@@H](Cc1ccccc1)C(=O)O)C(C)C | 0.03
2 | CC(C)[C@H](NC(=O)[C@H](CCCNC(=N)N)NC(=O)[C@@H](N)CC(N)=O)C(=O)N[C@@H](Cc1ccc(O)cc1)C(=O)N1CCC[C@@H]1C(=O)N[C@@H](Cc1c[nH]cn1)C(=O)N1CCC[C@H]1C(=O)N[C@@H](Cc1ccccc1)C(=O)O | 0.05
3 | CC[C@H](C)[C@H](NC(=O)[C@H](Cc1ccc(O)cc1)NC(=O)[C@@H](NC(=O)[C@H](CCCN=C(N)N)NC(=O)[C@@H](N)CC(=O)O)C(C)C)C(=O)N[C@@H](Cc1c[nH]cn1)C(=O)N1CCC[C@H]1C(=O)N[C@H](C(=O)O)C(C)C (H-DRVYIHPV-OH) | 0.5
4 | COC(=O)[C@H](Cc1ccccc1)NC(=O)[C@@H]1CCCN1C(=O)[C@H](Cc1c[nH]cn1)NC(=O)[C@@H](NC(=O)[C@H](Cc1ccc(O)cc1)NC(=O)[C@@H](NC(=O)[C@H](CCCN=C(N)N)NC(=O)[C@@H](N)CC(N)=O)C(C)C)C(C)C (H-NRVYVHPF-OMe) | 10
5 | CC[C@H](C)[C@H](NC(=O)[C@H](Cc1ccc(O)cc1)NC(=O)[C@@H](NC(=O)[C@@H](CCCN=C(N)N)NC(=O)[C@@H](N)CC(=O)O)C(C)C)C(=O)NC(Cc1c[nH]cn1)C(=O)N1CCC[C@@H]1C(=O)N[C@@H](C(=O)O)[C@@H](C)CC (stereo in doubt) [listing 1 of 2 here] | 0.014
6 | CC[C@H](C)[C@H](NC(=O)[C@H](Cc1ccc(O)cc1)NC(=O)[C@@H](NC(=O)[C@H](CCCN=C(N)N)NC(=O)[C@@H](N)CC(=O)O)C(C)C)C(=O)N[C@@H](Cc1c[nH]cn1)C(=O)N1CCC[C@H]1C(=O)N[C@@](C)(Cc1ccccc1)C(=O)O | 80
7 | CC[C@H](C)[C@H](NC(=O)[C@H](Cc1ccc(O)cc1)NC(=O)[C@@H](NC(=O)[C@H](CCCN=C(N)N)NC(=O)[C@@H](N)CC(=O)O)C(C)C)C(=O)N[C@@H](Cc1c[nH]cn1)C(=O)N1CCC[C@H]1C(=O)N[C@@H](Cc1ccc(Br)cc1)C(=O)O | 50
8 | CC[C@H](C)[C@H](NC(=O)[C@H](Cc1ccc(O)cc1)NC(=O)[C@@H](NC(=O)[C@H](CCCN=C(N)N)NC(=O)[C@@H](N)CC(=O)O)C(C)C)C(=O)N[C@@H](Cc1c[nH]cn1)C(=O)N1CCC[C@H]1C(=O)N[C@@H](Cc1ccc(N)cc1)C(=O)O | 53
9 | CC(C)[C@H](NC(=O)[C@H](CCCN=C(N)N)NC(=O)[C@@H](N)CC(N)=O)C(=O)N[C@@H](Cc1ccc(O)cc1)C(=O)N[C@H](C(=O)N[C@@H](Cc1c[nH]cn1)C(=O)N1CCC[C@H]1C(=O)N[C@@H](Cc1ccccc1)C(N)=O)C(C)C (H-NRVYVHPF-NH2) | 3
10 | CC[C@H](C)[C@H](NC(=O)[C@H](Cc1ccc(O)cc1)NC(=O)[C@@H](NC(=O)[C@H](CCCN=C(N)N)NC(=O)[C@@H](N)CC(=O)O)C(C)C)C(=O)N[C@@H](Cc1c[nH]cn1)C(=O)N1CCC[C@H]1C(=O)N[C@@H](Cc1c[nH]c2ccccc12)C(=O)O (H-DRVYIHPW-OH) | 22.2
11 | CC[C@H](C)[C@H](NC(=O)[C@H](Cc1ccc(O)cc1)NC(=O)[C@@H](NC(=O)[C@H](CCCN=C(N)N)NC(=O)[C@@H](N)CC(=O)O)C(C)C)C(=O)N[C@@H](Cc1c[nH]cn1)C(=O)N1CCC[C@H]1C(=O)N[C@@H](Cc1ccc(O)cc1)C(=O)O (H-DRVYIHPY-OH) | 83
12 | CC[C@H](C)[C@H](NC(=O)[C@H](Cc1ccc(O)cc1)NC(=O)[C@@H](NC(=O)[C@H](CCCNC(=N)N)NC(=O)[C@@H](N)CC(=O)O)C(C)C)C(=O)N[C@@H](Cc1c[nH]cn1)C(=O)N1CCC[C@H]1C(=O)N[C@@H](C(=O)O)[C@@H](C)CC | 0.72
13 | CC(C)[C@H](NC(=O)[C@H](CCCN=C(N)N)NC(=O)[C@@H](N)CC(N)=O)C(=O)N[C@@H](Cc1ccc(O)cc1)C(=O)N1CCC[C@H]1C(=O)N[C@@H](Cc1c[nH]cn1)C(=O)N1CCC[C@H]1C(=O)N[C@@H](Cc1ccccc1)C(=O)O | 10

Each molecule was assayed against Angiotensin II receptor (Homo sapiens) (UniProt P30556+P50052) (assay: In vitro angiotensin II-like activity, expressed as percent relative to angiotensin II, measured in the rabbit aorta strip assay). Conditions: Oryctolagus cuniculus.
Format: functional, tissue-based

Row | Structure (SMILES) | Biological activity [%]
14 | CC[C@H](C)[C@H](NC(=O)[C@@H]1CCCN1C(=O)[C@@H](Cc1c[nH]cn1)NC(=O)[C@@H](NC(=O)[C@@H](Cc1ccc(O)cc1)NC(=O)[C@@H](NC(=O)[C@H](CCCN=C(N)N)NC(=O)CNC)C(C)C)[C@@H](C)CC)C(=O)O | -0
15 | CC[C@H](C)[C@H](NC(=O)[C@@H]1CCCN1C(=O)[C@H](Cc1c[nH]cn1)NC(=O)[C@@H](NC(=O)[C@H](Cc1ccc(O)cc1)NC(=O)[C@H](NC(=O)[C@H](CCCN=C(N)N)NC(=O)CNC)C(C)C)[C@@H](C)CC)C(=O)O | -0
16 | CC[C@H](C)[C@H](NC(=O)C(C)NC(=O)[C@H](Cc1c[nH]cn1)NC(=O)[C@H](NC(=O)[C@@H](Cc1ccc(O)cc1)NC(=O)[C@@H](NC(=O)[C@H](CCCNC(=N)N)NC(=O)[C@@H](N)CC(=O)O)C(C)C)C(C)C)C(=O)O (stereo in doubt) | -0
17 | CC[C@H](C)[C@H](NC(=O)[C@H](Cc1ccc(O)cc1)NC(=O)[C@@H](NC(=O)[C@@H](CCCNC(=N)N)NC(=O)CNC)C(C)C)C(=O)N[C@@H](Cc1c[nH]cn1)C(=O)N1CCC[C@@H]1C(=O)NC(Cc1c[nH]c2ccccc12)C(=O)O (stereo in doubt) | -0
18 | CC[C@H](C)[C@H](NC(=O)[C@@H]1CCCN1C(=O)[C@H](Cc1c[nH]cn1)NC(=O)[C@@H](NC(=O)[C@@H](Cc1ccc(O)cc1)NC(=O)[C@@H](NC(=O)[C@H](CCCN=C(N)N)NC(=O)CNC)C(C)C)[C@@H](C)CC)C(=O)O | -0
19 | CC[C@H](C)[C@H](NC(=O)[C@H](Cc1ccc(O)cc1)NC(=O)[C@@H](NC(=O)[C@@H](CCCNC(=N)N)NC(=O)CNC)C(C)C)C(=O)N[C@@H](Cc1c[nH]cn1)C(=O)N1CCC[C@@H]1C(=O)N[C@H](Cc1ccc(Cl)cc1)C(=O)O | -0
20 | CC[C@H](C)[C@H](NC(=O)[C@@H]1CCCN1C(=O)[C@H](Cc1c[nH]cn1)NC(=O)[C@@H](NC(=O)[C@@H](Cc1ccc(O)cc1)NC(=O)[C@@H](NC(=O)[C@@H](CCCN=C(N)N)NC(=O)CNC)C(C)C)[C@@H](C)CC)C(=O)O | -0
21 | CC[C@H](C)[C@H](NC(=O)[C@H](Cc1ccc(O)cc1)NC(=O)[C@@H](NC(=O)[C@@H](CCCNC(=N)N)NC(=O)CNC)C(C)C)C(=O)N[C@@H](Cc1c[nH]cn1)C(=O)N1CCC[C@@H]1C(=O)N[C@H](Cc1ccc(B(O)O)cc1)C(=O)O | -0
22 | CC[C@H](C)[C@H](NC(=O)[C@H](Cc1ccc(O)cc1)NC(=O)[C@@H](NC(=O)[C@@H](CCCNC(=N)N)NC(=O)CNC)C(C)C)C(=O)N[C@@H](Cc1c[nH]cn1)C(=O)N1CCC[C@@H]1C(=O)N[C@@H](Cc1ccc2ccccc2c1)C(=O)O | -0
23 | CC[C@H](C)[C@H](NC(=O)[C@@H]1CCCN1C(=O)[C@H](Cc1c[nH]cn1)NC(=O)[C@H](NC(=O)[C@@H](Cc1ccc(O)cc1)NC(=O)[C@@H](NC(=O)[C@H](CCCN=C(N)N)NC(=O)CNC)C(C)C)C(C)C)C(=O)O | -0
24 | CC[C@H](C)[C@H](NC(=O)[C@H](Cc1ccc(O)cc1)NC(=O)[C@@H](NC(=O)[C@@H](CCCNC(=N)N)NC(=O)CNC)C(C)C)C(=O)NC(Cc1c[nH]cn1)C(=O)N1CCC[C@@H]1C(=O)N[C@@H](C(=O)O)C(C)C (stereo in doubt) | -0
25 | CC[C@H](C)[C@H](NC(=O)[C@H](Cc1ccc(O)cc1)NC(=O)[C@@H](NC(=O)[C@@H](CCCN=C(N)N)NC(=O)[C@@H](N)CC(=O)O)C(C)C)C(=O)NC(Cc1c[nH]cn1)C(=O)N1CCC[C@@H]1C(=O)N[C@@H](C(=O)O)[C@@H](C)CC (stereo in doubt) [listing 2 of 2 here] | -0
26 | CC[C@H](C)[C@H](NC(=O)[C@@H](Cc1ccc(O)cc1)NC(=O)[C@@H](NC(=O)[C@H](CCCNC(=N)N)NC(=O)CNC)C(C)C)C(=O)N[C@@H](Cc1c[nH]cn1)C(=O)N1CCC[C@H]1C(=O)N[C@@H](C(=O)O)C(C)C | -0
27 | CC[C@H](C)[C@H](NC(=O)[C@H](Cc1ccc(O)cc1)NC(=O)[C@@H](NC(=O)[C@H](CCCN=C(N)N)NC(=O)[C@@H](N)CC(=O)O)C(C)C)C(=O)N[C@@H](Cc1c[nH]cn1)C(=O)N1CCC[C@H]1C(=O)N[C@@H](Cc1ccc(O)cc1)C(=O)O (H-DRVYIHPY-OH) | 100
28 | CC[C@H](C)[C@H](NC(=O)[C@H](Cc1ccc(O)cc1)NC(=O)[C@@H](NC(=O)[C@@H](CCCNC(=N)N)NC(=O)CNC)C(C)C)C(=O)N[C@@H](Cc1c[nH]cn1)C(=O)N1CCC[C@@H]1C(=O)N[C@H](Cc1ccccc1)C(N)=O | -0
29 | CC[C@H](C)[C@H](NC(=O)[C@H](Cc1ccc(O)cc1)NC(=O)[C@@H](NC(=O)[C@@H](CCCNC(=N)N)NC(=O)CNC)C(C)C)C(=O)N[C@@H](Cc1c[nH]cn1)C(=O)N1CCC[C@@H]1C(=O)N[C@](C)(Cc1ccccc1)C(=O)O | -0

Organism: Rattus norvegicus
Assay: Dose required for the two fold increase in the dose of AII to produce the same elevation in blood pressure as in the control period.
Format: functional
Conditions: not given
How it was run: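 Rat blood pressure assay in vivo, using 250-g rats. ID50 is the antagonist dose, in ng/rat per min, that requires a twofold increase in the AII dose to give the same blood pressure rise as in the control period.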

Row | Structure (SMILES) | ID50 [ng min-1 rat-1]
30 | CC[C@H](C)[C@H](NC(=O)[C@H](Cc1ccc(O)cc1)NC(=O)[C@@H](NC(=O)[C@H](CCCNC(=N)N)NC(=O)CNC)C(C)C)C(=O)N[C@@H](Cc1c[nH]cn1)C(=O)N1CCC[C@H]1C(=O)N[C@H](Cc1ccccc1)C(N)=O | 12.5
31 | CC[C@H](C)[C@H](NC(=O)[C@H](Cc1ccc(O)cc1)NC(=O)[C@@H](NC(=O)[C@H](CCCNC(=N)N)NC(=O)CNC)C(C)C)C(=O)N[C@@H](Cc1c[nH]cn1)C(=O)N1CCC[C@H]1C(=O)N[C@H](Cc1ccc2ccccc2c1)C(=O)O | 25
32 | CC[C@H](C)[C@H](NC(=O)[C@H](Cc1ccc(O)cc1)NC(=O)[C@@H](NC(=O)[C@H](CCCNC(=N)N)NC(=O)C[C@@H](N)C(=O)O)C(C)C)C(=O)N[C@@H](Cc1c[nH]cn1)C(=O)N1CCC[C@H]1C(=O)N[C@@H](CC(C)C)C(=O)O | 15
33 | CC[C@H](C)[C@H](NC(=O)[C@H](Cc1ccc(O)cc1)NC(=O)[C@@H](NC(=O)[C@H](CCCNC(=N)N)NC(=O)CNC)C(C)C)C(=O)N[C@@H](Cc1c[nH]cn1)C(=O)N1CCC[C@H]1C(=O)N[C@](C)(Cc1ccccc1)C(=O)O | 10
34 | CC[C@H](C)[C@H](NC(=O)[C@H](Cc1ccc(O)cc1)NC(=O)[C@@H](NC(=O)[C@H](CCCNC(=N)N)NC(=O)CNC)C(C)C)C(=O)N[C@@H](Cc1c[nH]cn1)C(=O)N1CCC[C@H]1C(=O)N[C@H](Cc1ccc(Cl)cc1)C(=O)O | 25
